Results collected from several papers.
Protocols differ between the studies behind these lines.
Target: Fibroblast growth factor receptor 1 (FGFR1, Homo sapiens, UniProt P11362)

SMILES | observed | technique | concentration | remaining binding [%]
COc1cnc(Nc2cccc(S(N)(=O)=O)c2)nc1N1CCN(c2ccccc2)CC1 | binding | competition with immobilised ligand | 1 µM | 100
O=C(NCC1CCOCC1)c1n[nH]cc1NC(=O)c1c(F)cccc1F | binding | competition with immobilised ligand | 1 µM | 100
C[C@@H]1CN(c2cc(-c3nn(C)c4ccc(OC5(C)CC5)cc34)ncn2)C[C@H](C)O1 | cell-free assay | competition with immobilised ligand | 1 µM | 100
CC1CCCN1c1nccc(-c2cnn3ncccc23)n1 (stereo not shown) | binding |  | 1 µM | 100
CO[C@H]1CC[C@H](CNc2ccc(S(=O)(=O)NC(=O)c3ccc(N4CCN(CC5=C(c6ccc(Cl)cc6)CC(C)(C)CC5)CC4)cc3Oc3cnc4[nH]ccc4c3)cc2[N+](=O)[O-])CC1 | cell-free assay | competition with immobilised ligand | 1 µM | 68
Nc1ncc2c(n1)-c1c([nH]c3ccc(C#CC4CC4)cc13)CCCC2 | binding | competition with immobilised ligand | 1 µM | 79
CN(C)c1ncc(F)c(-c2cnn3ncccc23)n1 | binding |  | 1 µM | 100
CC1=C(C#N)[C@@H](c2ccc3[nH]nc(C)c3c2)C(C#N)=C(c2ccc(Cl)cc2)N1 | cell-free assay | competition with immobilised ligand | 1 µM | 86.6
O=C(NCCCN1CCOCC1)c1ccc(Nc2ncc(Cl)c(-c3ccc(Cl)s3)n2)cc1 | binding | competition with immobilised ligand | 1 µM | 27
FC(F)(F)Oc1cccc(-c2cnc3ccc(-c4ccncc4)nn23)c1 | cell-free assay | competition with immobilised ligand | 5 µM | 72
C[C@@H]1CCN(c2nccc(-c3cnn4ncccc34)n2)C1 | binding |  | 1 µM | 100
O=C(c1ccc(Nc2ncc(Cl)c(-c3cc4ccccc4s3)n2)cc1)N1CCC(N2CCCC2)CC1 | binding | competition with immobilised ligand | 1 µM | 36
CS(=O)(=O)NCC[C@H](NC(=O)c1cncc2c1cnn2-c1ccc(F)cc1)c1ccnc(S(C)(=O)=O)c1 | cell-free assay | competition with immobilised ligand | 1 µM | 87
Cc1cnn2ncc(-c3ccnc(N(C)C)n3)c2c1 | binding |  | 1 µM | 100
CCN1CCN(Cc2ccc(C(=O)Nc3ccc(C)c(Oc4ccc5c(c4)CC(=O)N5)c3)cc2C(F)(F)F)CC1 | binding | competition with immobilised ligand | 1 µM | 78
C[C@H](NC(=O)c1cnc2n1[C@](C)(Cc1ccc(C#N)cc1)C(=O)N2c1cc(Cl)c(F)c(Cl)c1)C(=O)NC1(c2ccccn2)CC1 | cell-free assay | competition with immobilised ligand | 1 µM | 100
O=C(c1ccc(Nc2ncc(Cl)c(-c3ccc(Cl)s3)n2)cc1)N1CCC(N2CCCC2)CC1 | binding | competition with immobilised ligand | 1 µM | 12
COc1cnc(Nc2cccc(S(N)(=O)=O)c2)nc1N1CCN(c2ccccc2)C(=O)C1 | binding | competition with immobilised ligand | 1 µM | 83
c1cnn2ncc(-c3ccnc(N4CCC45COC5)n3)c2c1 | binding |  | 1 µM | 100
O=C1CCc2cc(Nc3cc(OC4CCOCC4)c([N+](=O)[O-])cc3Cl)ccc2N1 | cell-free assay | competition with immobilised ligand | 1 µM | 93
C[C@@H](c1ccc(-n2cnc3c(N)ncnc32)cc1)N1CCc2nn(C)c(Cc3ccccc3)c2C1=O | binding | competition with immobilised ligand | 0.1 µM | 94
N[C@H]1CCN(c2nccc(-c3cnn4ncccc34)n2)C1 | binding |  | 1 µM | 100
